According to ChEMBL document CHEMBL4825777, “Tripeptides as Integrin-Linked Kinase Modulating Agents Based on a Protein-Protein Interaction with α-Parvin” (ACS Med Chem Lett, 2021):
One block for each compound: values may come before it. The source made the active and inactive calls. No cut-off for these calls is given here. Non-standard residues stand in square brackets, D forms with d. Residues, ends and D or L forms follow the SMILES beside them. 2Nal = N[C@@H](Cc1ccc2ccccc2c1)C(=O)O

Experiments:
[1] = Cytotoxicity against human mesangial cells assessed as reduction in cell viability at 1 to 100 uM incubated for 24 hrs by MTT assay; type: cell-based; settings: dose 1-100 µM
Mesangial cell [2] = assay: Induction of F-actin polymerization in human mesangial cells ILK siRNA assessed as increase in phalloidin content at 50 uM measured after 24 hrs by Alexa 568-phalloidin based confocal microscopy relative to control; settings: filed as activator
Procedure, shortened: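 Human mesangial cells transfected with ILK siRNA, or scrambled siRNA as transfection control; cells then held in buffer (control) or compound at 50 μM for 24 h. Stained with Alexa 568 phalloidin and imaged by confocal microscopy. F-actin quantified in three independent assays; mean ± SEM as percentage vs control, p < 0.05 vs control.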

[3] = target: T1, Scaffold protein ILK (Homo sapiens) (UniProt Q13418); assay: Induction of ILK (unknown origin)
T1 sequence (whole entry): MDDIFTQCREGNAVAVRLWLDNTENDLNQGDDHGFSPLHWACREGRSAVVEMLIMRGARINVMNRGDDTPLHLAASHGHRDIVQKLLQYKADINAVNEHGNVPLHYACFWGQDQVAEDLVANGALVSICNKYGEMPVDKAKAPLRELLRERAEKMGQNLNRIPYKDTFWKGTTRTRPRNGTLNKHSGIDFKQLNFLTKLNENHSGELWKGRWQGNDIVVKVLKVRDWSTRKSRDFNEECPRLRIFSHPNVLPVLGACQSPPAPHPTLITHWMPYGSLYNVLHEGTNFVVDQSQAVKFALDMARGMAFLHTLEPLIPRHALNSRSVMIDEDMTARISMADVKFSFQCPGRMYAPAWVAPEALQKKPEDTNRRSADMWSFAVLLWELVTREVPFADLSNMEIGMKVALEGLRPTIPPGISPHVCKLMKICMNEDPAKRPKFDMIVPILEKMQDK

Mesangial cell [4] = assay: Induction of F-actin polymerization in human mesangial cells assessed as increase in F-actin levels measured after 24 hrs by Alexa 568-phalloidin based confocal microscopy
Procedure, shortened: (§1)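 Human mesangial cells incubated 24 h with compound at 50 μM, or with buffer as control. Cells stained with Alexa 568 phalloidin and F-actin examined by confocal microscopy. F-actin amount measured in three independent assays; mean ± SEM expressed as percent of control values; p < 0.05 vs control.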

[5] = target: T1, Scaffold protein ILK (Homo sapiens); assay: Modulation of ILK in human mesangial cells assessed as reduction in AKT phosphorylation at Ser473 residue at 50 uM measured upto 90 mins by Western blot analysis; type: cell-based; settings: Mesangial cell, time min <=90
Mesangial cell [6] = assay: Induction of F-actin polymerization in human mesangial cells assessed as F-actin levels at 50 uM measured after 24 hrs by Alexa 568-phalloidin based confocal microscopy; settings: filed as activator; procedure, shortened: as §1
[7] = target: T1, Scaffold protein ILK (Homo sapiens); assay: Modulation of ILK in human mesangial cells assessed as reduction in GSK-3beta phosphorylation at ser9 residue at 50 uM measured upto 90 mins by Western blot analysis; type: cell-based; settings: Mesangial cell, time min <=90
[8] = target: T1, Scaffold protein ILK (Homo sapiens); assay: Inhibition of ILK (unknown origin)

Activity [3]: inactive
SMILES: COC(=O)[C@@H](NC(=O)[C@H](Cc1ccccc1)NC(=O)[C@H](C)NC(C)=O)C(C)C (Ac-Ala-Phe-Val-OMe)
Activity [1]: Non-Toxic | Activity (Mesangial cell [2]): 59%

Activity [3]: inactive
SMILES: COC(=O)[C@@H](NC(=O)[C@H](C)NC(=O)[C@H](Cc1ccc(O)cc1)NC(C)=O)C(C)C (Ac-Tyr-Ala-Val-OMe)

Activity [3]: inactive
SMILES: COC(=O)[C@H](C)NC(=O)[C@H](Cc1ccccc1)NC(=O)[C@H](Cc1ccc(O)cc1)NC(C)=O (Ac-Tyr-Phe-Ala-OMe)

Activity [3]: inactive
SMILES: COC(=O)[C@H](CO)NC(=O)[C@H](Cc1ccccc1)NC(=O)[C@H](Cc1ccc(O)cc1)NC(C)=O (Ac-Tyr-Phe-Ser-OMe)

Activity [3]: inactive
SMILES: CC(=O)N[C@@H](Cc1ccc(O)cc1)C(=O)N[C@@H](Cc1ccccc1)C(=O)N[C@H](C(=O)O)C(C)C (Ac-Tyr-Phe-Val-OH)
Activity (Mesangial cell [4]): inactive

Activity [5]: inactive | Activity [7]: inactive | Activity [3]: inactive
SMILES: COC(=O)[C@@H](NC(=O)[C@H](Cc1ccccc1)NC(=O)[C@H](Cc1ccc(O)cc1)NC(C)=O)C(C)C (Ac-Tyr-Phe-Val-OMe)
Activity (Mesangial cell [6]): Active | Activity [1]: Non-Toxic | Activity (Mesangial cell [2]): 100%

Activity [3]: inactive | inhibition [8]: Active
SMILES: COC(=O)[C@H](CO)NC(=O)[C@H](Cc1ccc2ccccc2c1)NC(=O)[C@H](Cc1ccc(O)cc1)NC(C)=O (Ac-Tyr-[2Nal]-Ser-OMe)

Activity [3]: inactive | inhibition [8]: Active
SMILES: COC(=O)[C@@H](NC(=O)[C@H](Cc1ccc2ccccc2c1)NC(=O)[C@H](Cc1ccc(O)cc1)NC(C)=O)C(C)C (Ac-Tyr-[2Nal]-Val-OMe)
